The target of data set [1] is T1, Histone deacetylase (Homo sapiens) (UniProt Q13547+O15379+Q9UBN7+Q92769+Q9UQL6+Q8WUI4+Q9BY41+Q96DB2+P56524+Q9UKV0+Q969S8). Kind of data set: Inhibition of HDAC in human K562 cells nuclear extracts at 100 uM. Format: cell-free. In a few lines: (§1)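 Total HDAC activity was measured in vitro on K-562 nuclear extracts with compound at 100 µM. Values are the mean percent change from two independent experiments.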

Data set [2] relates to K562. The data set is described as follows: Antiproliferative activity against human K562 cells at 10 to 100 uM after 24 to 72 hrs. Type of data set: functional, cell-based. The gist of the method:
(§2)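 K-562 (chronic myeloid leukemia) and U-937 (histiocytic lymphoma) cells were exposed to the indicated compound concentrations. Proliferation and viability were scored separately at 24, 48 and 72 h. Data are mean ± SD of three independent cultures.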

Data set [3] deals with T1, Histone deacetylase (Homo sapiens). Kind of data set: Increase in HDAC activity in human K562 cells nuclear extracts at 100 uM. Type of data set: cell-based. The gist of the method: as §1
Data set [4] has as its system U-937. Kind of data set: Antiproliferative activity against human U937 cells at 10 to 100 uM after 72 hrs. Format: functional, cell-based. The gist of the method:
as §2

Data set [5] deals with U-937. The data set is described as follows: Antiproliferative activity against human U937 cells at 10 to 100 uM after 24 to 48 hrs. Format: functional, cell-based. The gist of the method: as §2
Data set [6] concerns K562. The data set is described as follows: Cytotoxicity against human K562 cells assessed as reduction in cell viability at 10 to 100 uM after 24 to 72 hrs. Type of data set: functional, cell-based. The gist of the method: as §2
Data set [7] concerns PBMC. The data set is described as follows: Cytotoxicity against human PBMC assessed as reduction in cell viability at 10 to 100 uM after 24 to 48 hrs.
Data set [8] addresses Histone deacetylase 1 (Homo sapiens, UniProt Q13547). The data set is described as follows: Inhibition of HDAC1 (unknown origin). The gist of the method: (§3)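 Activity of individual HDAC isoenzymes (classes I, IIb and IV) was measured in vitro with compound. IC50 values come from two independent experiments.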
For data set [9], the target named is Histone deacetylase 2 (Homo sapiens, UniProt Q92769). The data set is described as follows: Inhibition of HDAC2 (unknown origin). In a few lines: as §3
Histone deacetylase 2, sequence (Q92769 whole entry): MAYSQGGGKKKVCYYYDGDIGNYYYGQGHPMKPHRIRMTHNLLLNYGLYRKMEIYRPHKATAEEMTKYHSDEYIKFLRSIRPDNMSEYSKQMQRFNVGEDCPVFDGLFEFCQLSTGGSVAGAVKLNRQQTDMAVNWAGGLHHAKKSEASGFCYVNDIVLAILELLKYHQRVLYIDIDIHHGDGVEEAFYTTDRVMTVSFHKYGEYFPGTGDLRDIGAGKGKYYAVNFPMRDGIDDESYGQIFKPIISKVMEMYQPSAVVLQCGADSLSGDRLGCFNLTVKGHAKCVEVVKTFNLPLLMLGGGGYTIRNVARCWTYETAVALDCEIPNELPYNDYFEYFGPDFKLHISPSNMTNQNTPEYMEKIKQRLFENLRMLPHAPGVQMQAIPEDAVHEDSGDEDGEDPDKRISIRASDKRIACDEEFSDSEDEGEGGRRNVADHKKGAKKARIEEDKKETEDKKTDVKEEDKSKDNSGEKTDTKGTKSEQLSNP
The target in data set [10] is Histone deacetylase 3 (Homo sapiens, UniProt O15379). The data set is described as follows: Inhibition of HDAC3 (unknown origin). The gist of the method: as §3
Histone deacetylase 3, sequence (O15379 whole entry): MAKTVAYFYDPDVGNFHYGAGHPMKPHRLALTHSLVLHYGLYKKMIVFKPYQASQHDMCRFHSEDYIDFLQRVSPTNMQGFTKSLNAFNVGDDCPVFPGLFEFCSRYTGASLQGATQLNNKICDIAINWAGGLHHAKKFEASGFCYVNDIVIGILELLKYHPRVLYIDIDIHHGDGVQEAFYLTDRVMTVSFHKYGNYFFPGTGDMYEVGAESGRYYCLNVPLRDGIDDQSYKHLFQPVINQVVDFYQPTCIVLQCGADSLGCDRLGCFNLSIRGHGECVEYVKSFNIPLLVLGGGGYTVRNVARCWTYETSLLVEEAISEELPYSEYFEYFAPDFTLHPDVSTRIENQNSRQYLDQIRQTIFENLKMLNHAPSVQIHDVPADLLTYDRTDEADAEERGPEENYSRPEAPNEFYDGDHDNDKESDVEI
Data set [11] addresses T2, Histone deacetylase 8 (Homo sapiens, UniProt Q9BY41).
T2 sequence (Q9BY41 whole entry): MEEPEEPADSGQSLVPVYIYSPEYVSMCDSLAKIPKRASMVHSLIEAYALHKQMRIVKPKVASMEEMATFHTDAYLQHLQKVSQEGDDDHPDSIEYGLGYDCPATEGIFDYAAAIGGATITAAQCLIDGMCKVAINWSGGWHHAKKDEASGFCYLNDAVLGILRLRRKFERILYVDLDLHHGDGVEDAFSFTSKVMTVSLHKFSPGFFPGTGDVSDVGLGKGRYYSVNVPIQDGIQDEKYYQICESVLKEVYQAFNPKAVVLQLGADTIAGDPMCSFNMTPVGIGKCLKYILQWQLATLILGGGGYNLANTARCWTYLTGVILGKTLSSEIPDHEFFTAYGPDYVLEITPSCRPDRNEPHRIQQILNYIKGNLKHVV
Kind of data set: Inhibition of HDAC8 (unknown origin). The gist of the method: as §3

The target of data set [12] is T3, Protein deacetylase HDAC6 (Homo sapiens, UniProt Q9UBN7).
T3 sequence (Q9UBN7 whole entry): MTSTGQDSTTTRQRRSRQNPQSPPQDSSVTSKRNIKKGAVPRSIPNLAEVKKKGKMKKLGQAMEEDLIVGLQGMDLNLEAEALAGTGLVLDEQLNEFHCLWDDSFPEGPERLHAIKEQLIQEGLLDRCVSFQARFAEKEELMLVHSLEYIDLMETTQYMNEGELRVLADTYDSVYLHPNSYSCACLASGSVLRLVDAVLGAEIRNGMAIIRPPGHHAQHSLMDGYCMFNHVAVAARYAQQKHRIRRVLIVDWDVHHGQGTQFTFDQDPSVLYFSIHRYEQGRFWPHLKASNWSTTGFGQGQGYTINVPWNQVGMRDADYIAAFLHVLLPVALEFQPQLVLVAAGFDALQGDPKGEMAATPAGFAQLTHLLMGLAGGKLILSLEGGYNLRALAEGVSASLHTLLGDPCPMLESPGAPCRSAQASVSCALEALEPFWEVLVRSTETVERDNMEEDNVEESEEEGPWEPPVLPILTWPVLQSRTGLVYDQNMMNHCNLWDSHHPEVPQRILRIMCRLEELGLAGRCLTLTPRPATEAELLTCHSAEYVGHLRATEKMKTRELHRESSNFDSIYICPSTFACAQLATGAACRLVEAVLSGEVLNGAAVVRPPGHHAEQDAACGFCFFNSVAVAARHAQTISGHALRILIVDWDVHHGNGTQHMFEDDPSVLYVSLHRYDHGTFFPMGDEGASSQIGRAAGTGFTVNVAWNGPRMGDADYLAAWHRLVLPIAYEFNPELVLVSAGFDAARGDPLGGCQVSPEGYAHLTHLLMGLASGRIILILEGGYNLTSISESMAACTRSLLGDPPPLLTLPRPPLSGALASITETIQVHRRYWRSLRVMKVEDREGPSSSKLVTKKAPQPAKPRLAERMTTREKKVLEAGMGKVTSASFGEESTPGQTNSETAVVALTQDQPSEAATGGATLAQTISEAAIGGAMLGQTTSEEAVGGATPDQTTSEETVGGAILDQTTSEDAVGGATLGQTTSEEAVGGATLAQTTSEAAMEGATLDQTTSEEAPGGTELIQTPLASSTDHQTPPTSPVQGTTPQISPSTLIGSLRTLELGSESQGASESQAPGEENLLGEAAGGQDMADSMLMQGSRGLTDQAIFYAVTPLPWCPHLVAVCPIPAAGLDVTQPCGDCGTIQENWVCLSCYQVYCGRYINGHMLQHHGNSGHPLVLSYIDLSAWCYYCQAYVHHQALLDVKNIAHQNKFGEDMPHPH
Kind of data set: Inhibition of HDAC6 (unknown origin). In a few lines:
as §3

Data set [13] deals with T4, Polyamine deacetylase HDAC10 (Homo sapiens, UniProt Q969S8).
T4 sequence (Q969S8 whole entry): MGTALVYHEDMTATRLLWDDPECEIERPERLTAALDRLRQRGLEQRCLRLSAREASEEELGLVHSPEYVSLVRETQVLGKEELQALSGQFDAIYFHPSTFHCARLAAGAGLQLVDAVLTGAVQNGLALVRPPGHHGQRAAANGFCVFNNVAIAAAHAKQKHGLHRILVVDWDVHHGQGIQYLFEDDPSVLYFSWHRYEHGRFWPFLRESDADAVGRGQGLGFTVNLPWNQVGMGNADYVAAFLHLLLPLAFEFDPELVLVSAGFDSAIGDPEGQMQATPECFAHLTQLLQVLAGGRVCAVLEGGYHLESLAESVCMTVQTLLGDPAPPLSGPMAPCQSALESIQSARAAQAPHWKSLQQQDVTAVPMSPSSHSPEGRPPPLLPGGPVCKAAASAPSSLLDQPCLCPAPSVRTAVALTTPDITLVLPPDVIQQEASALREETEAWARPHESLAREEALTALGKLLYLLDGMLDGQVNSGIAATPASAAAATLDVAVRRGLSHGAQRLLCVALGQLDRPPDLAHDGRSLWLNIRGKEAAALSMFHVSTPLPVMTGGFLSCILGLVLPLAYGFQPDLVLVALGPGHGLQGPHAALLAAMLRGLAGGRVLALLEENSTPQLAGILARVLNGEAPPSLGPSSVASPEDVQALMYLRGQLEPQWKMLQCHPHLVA
The data set is described as follows: Inhibition of HDAC10 (unknown origin). The gist of the method:
as §3

The target of data set [14] is T5, Histone deacetylase 11 (Homo sapiens, UniProt Q96DB2).
T5 sequence (Q96DB2 whole entry): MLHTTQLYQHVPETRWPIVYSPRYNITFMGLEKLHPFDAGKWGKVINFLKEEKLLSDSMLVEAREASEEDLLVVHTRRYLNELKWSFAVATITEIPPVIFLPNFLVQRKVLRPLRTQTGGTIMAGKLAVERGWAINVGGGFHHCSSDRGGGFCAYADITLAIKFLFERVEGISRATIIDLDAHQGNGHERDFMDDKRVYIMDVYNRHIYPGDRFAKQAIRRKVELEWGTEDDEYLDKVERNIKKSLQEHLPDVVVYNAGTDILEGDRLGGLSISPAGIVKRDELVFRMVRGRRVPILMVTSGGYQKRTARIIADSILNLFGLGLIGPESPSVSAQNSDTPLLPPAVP
The data set is described as follows: Inhibition of HDAC11 (unknown origin). The gist of the method: as §3

The test system of data set [15] is U-937. Kind of data set: Antiproliferative activity against human U937 cells at 10 to 100 uM after 24 to 72 hrs. Format: functional, cell-based. In a few lines:
as §2

The subject of data set [16] is U-937. Kind of data set: Cytotoxicity against human U937 cells assessed as reduction in cell viability at 10 to 100 uM after 24 to 72 hrs. Type of data set: functional, cell-based. The gist of the method: as §2

Activity calls are given as the source filed them. The rule behind the calls is not given here. Bounds are passed on as bounds.

Histone deacetylase 1, sequence (Q13547 whole entry): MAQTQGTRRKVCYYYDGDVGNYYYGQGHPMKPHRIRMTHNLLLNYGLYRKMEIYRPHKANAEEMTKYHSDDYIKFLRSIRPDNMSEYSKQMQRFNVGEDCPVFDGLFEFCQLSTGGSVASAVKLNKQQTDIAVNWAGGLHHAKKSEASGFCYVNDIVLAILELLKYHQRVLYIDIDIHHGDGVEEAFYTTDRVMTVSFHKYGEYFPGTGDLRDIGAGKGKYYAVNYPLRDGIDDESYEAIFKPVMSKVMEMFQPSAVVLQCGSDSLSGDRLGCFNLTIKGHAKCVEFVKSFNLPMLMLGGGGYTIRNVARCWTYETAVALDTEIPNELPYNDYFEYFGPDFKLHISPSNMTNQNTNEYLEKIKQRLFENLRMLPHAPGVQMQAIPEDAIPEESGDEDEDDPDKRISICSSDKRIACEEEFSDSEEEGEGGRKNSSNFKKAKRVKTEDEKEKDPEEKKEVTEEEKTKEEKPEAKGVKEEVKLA

By inhibition is commonly meant how much of the control response was suppressed. Molecule `O=C(/C=C/c1ccccc1)c1cc2ccccc2oc1=O` returned an inhibition in data set [1] of under 10%.
Turning to `COc1ccc(/C=C/C=O)cc1OC` [3,4-DIMETHOXY CINNAMALDEHYDE], the inhibition result in data set [2] and in [5] was “inactive” each time. The values for the Activity in [3] and in data set [7] were 80% and “Non-toxic”, respectively. In [4], the inhibition result is “Active”. Further, the outcome in [6] was inactive.
By IC50 is commonly meant the midpoint of a concentration-inhibition curve. For `COc1ccc2cc(C(=O)/C=C/C=C/c3ccc(OC)c(OC)c3)c(=O)oc2c1`, the inhibition in data set [1] was 50%. Further, the IC50 is 59 µM in data set [8]; 33 µM in data set [9]; 12 µM in data set [10]; 28 µM in data set [11]; 32 µM in data set [12]; 85 µM in [13]. Besides, the half-inhibitory concentration (IC50) in data set [14] turned out to be 74 µM. Besides, the inhibition result in data set [2] and in data set [15] was “Active” each time. Besides, the Activity entry in data set [7] is reported as “Non-toxic”.
`COc1ccc2cc(C(=O)/C=C/c3ccc(OC)c(OC)c3)c(=O)oc2c1` showed an inhibition in data set [1] of under 10%.
As to `O=C(/C=C/C=C/c1ccccc1)c1cc2ccccc2oc1=O`, in data set [1], the inhibition is under 10%.
Molecule `COc1ccc(/C=C/C(=O)c2cc(=O)oc3cc(OC)ccc23)cc1` came in with an inhibition in data set [1] of 20%. Further, the inhibition result in data set [2], in data set [15] and in [16] was “Active” each time. The Activity result in data set [7] is on record as “Non-toxic”.
Regarding `COc1ccc(/C=C/C=C/C(=O)c2cc3ccc(OC)cc3oc2=O)cc1`, in [1], the inhibition came out at 30%. Also, the inhibition entry in data set [2] and in [15] was “Active” each time. Moreover, the Activity entry in data set [7] is listed as “Non-toxic”.
`COc1ccc(/C=C/C(=O)c2cc3ccc(OC)cc3oc2=O)cc1`: the inhibition in [1] was under 10%.
In data set [1], `COc1ccc2cc(C(C)=O)c(=O)oc2c1` registered an inhibition of 20%. Moreover, the inhibition entry in data set [2] and in [5] was “inactive” in each case. Moreover, the inhibition result in data set [4] was “Active”. Also, the result in [6] was inactive. Also, the Activity entry in data set [7] is reported as “Non-toxic”.
In data set [1], `COc1ccc2cc(C(=O)/C=C/C=C/c3ccc(O)c(OC)c3)c(=O)oc2c1` yielded an inhibition of under 10%.

The values are drawn from ChEMBL document CHEMBL3351243, “Novel inhibitors of human histone deacetylases: design, synthesis and bioactivity of 3-alkenoylcoumarines” (Bioorg Med Chem Lett, 2014).
